# Test results from PubChem BioAssay AID821 (SRMLSC, 2007).
# Activity calls are given as the source filed them.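 Rule for the calls: active = compounds whose fitted half-maximal concentration for reducing fibroblast viability is 100 µM or lower; inactive = the rest.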
# Experiment: LL 47 lung fibroblast growth inhibition, concentration-response, selectivity test for endothelial growth inhibitor program, cellular, luminescent ATP readout (AID 821);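 note: 100% = median of untreated cell-only wells and 0% = no luminescence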
# Conditions: LL 47 lung fibroblast viability, ATP luminescence; at 20 µM (top of the series)
# Procedure, shortened: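 assay system = LL 47 human lung fibroblasts | quantity = 1,150 cells per well | compound = dose series 0.039–20 µM final, 0.2% DMSO | incubation = overnight cell settling, then 72 h compound exposure at 37 °C | signal = CellTiter-Glo luminescence readout of viable cells | read-out basis = % viability versus median cell-only wells, four-parameter EC50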
row,Structure (SMILES),viability
1,COCCn1c(SCC(=O)Nc2ccc(NC(=O)c3ccco3)c(OC)c2)nc2ccccc2c1=O,99.1% (inactive)
2,C=C(C)COc1ccc(-c2n[nH]c(C)c2-c2ccccc2OC)c(O)c1,90.3% (inactive)
3,O=C(Nc1ccc(OC(F)F)c(Cl)c1)Nc1ccc2c(c1)OCO2,109% (inactive)
4,CC1(C)CC(=O)c2cc(C(=O)NCc3ccco3)c(=O)n(-c3ccc(Cl)cc3)c2C1,105% (inactive)
5,Cc1cc(C)n(-c2nc(Nc3ccccc3C)nc(-n3nc(C)cc3C)n2)n1,97.1% (inactive)
6,Cc1nc2sccn2c(=O)c1CCN1CCC(=C(c2ccc(F)cc2)c2ccc(F)cc2)CC1,91.4% (inactive)
7,c1ccc(CSc2nnc(-c3c[nH]c4ccccc34)o2)cc1,102% (inactive)
8,CC(C)OC(=O)NCCOC(=O)Nc1cccc(Cl)c1,103% (inactive)
9,Cc1sc2nc(SCC(=O)NCc3ccco3)n(Cc3ccccc3)c(=O)c2c1C,98.4% (inactive)
10,OC(COc1ccc(Cl)c2ccccc12)CN1CCN(c2ccccn2)CC1 (centres undefined),109% (inactive)
11,CCCc1ccc(Oc2c(-c3ccc(O)c(C)c3O)n[nH]c2C)cc1,97.3% (inactive)
12,Cc1cc(NC(=O)CSc2nc(C(C)C)nc3sc4c(c23)CCCC4)no1,93.6% (inactive)
13,CC1CCc2sc3nc(N4CCN(CCO)CC4)n4ncnc4c3c2C1 (centres undefined),96.4% (inactive)
14,CCOc1ccc(NC(=S)Nc2ccc(C)c([N+](=O)[O-])c2)cc1,121% (inactive)
15,CCOc1c(Br)ccc2c1sc1nc[nH]c(=O)c12,102% (inactive)
16,O=C1c2[nH]nc(-c3ccccc3O)c2C(c2cccc(Cl)c2)N1Cc1ccco1 (centres undefined),98.4% (inactive)
17,C=CCn1c(O)c(C2=c3ccccc3=NC2=O)s/c1=N/c1nccs1,88% (inactive)
18,Cc1nc(Nc2ccc3c(c2)OCCO3)c2nnn(Cc3ccccc3Cl)c2n1,102% (inactive)
19,CCCc1nc(SCC(=O)N2CCC(Cc3ccccc3)CC2)c2c(=O)n(C)c(=O)n(C)c2n1,106% (inactive)
20,Clc1ccc(-c2nc(NCCN3CCOCC3)c3ccccc3n2)cc1,83.1% (inactive)
21,Cc1cc(C)cc(OC(=O)CS(=O)c2ccc(C(F)(F)F)cc2[N+](=O)[O-])c1 (centres undefined),98.3% (inactive)
22,CCc1cc(-c2n[nH]c(C)c2Oc2ccc(C(C)C)cc2)c(O)cc1O,85.5% (inactive)
23,Cc1cccnc1Nc1nc(-c2ccc(O)cc2O)cs1,94.8% (inactive)
24,CC(=O)Nc1ccc(S(=O)(=O)N2CCN(c3nc(NC4CCCC4)c4ccccc4n3)CC2)cc1,84.8% (inactive)

row,Structure (SMILES),viability
1,CC1(C)Nc2ccc(O)cc2-c2c1ssc2=S,92.1% (inactive)
2,COC(=O)/C(=C\Nc1ccc(Cl)cc1Cl)NC(=O)c1ccc(Cl)cc1Cl,96% (inactive)
3,C=CCOC(=O)C1=C(C)NC(SCC(=O)Nc2nccs2)=C(C#N)C1c1cccs1 (centres undefined),91.3% (inactive)
4,Cc1cccc(-c2nc(CN3CCCC(C(=O)NC4CCC(C)CC4)C3)c(C)o2)c1 (centres undefined),85.4% (inactive)
5,COc1ccc(O)c(-c2cc(-c3cccc(Br)c3)n[nH]2)c1,86.3% (inactive)
6,O=C(CSc1nnc(-c2cc(-c3cccs3)nc3ccccc23)o1)NC1CCCCC1,98.4% (inactive)
7,Cc1oc(-c2ccccc2F)nc1CN1CCC(C(=O)NCCC2=CCCCC2)CC1,83.4% (inactive)
8,CC1(C)Cc2c(C#N)c(N3CCN(C(=O)c4ccco4)CC3)nc(Cc3ccccc3)c2CO1,87.4% (inactive)
9,CC(C(=O)N1CCOCC1)N1C(=O)c2ccccc2C1=O (centres undefined),117% (inactive)
10,Cc1nn(C)c(C)c1NC(=O)CSc1nc(C2CC2)nc2c1cnn2-c1ccccc1,108% (inactive)
11,COc1ccc(-c2cn3c(C)c(C(=O)Nc4cccc(NC(C)=O)c4)sc3n2)cc1,109% (inactive)
12,O=[N+]([O-])c1cccnc1N1CCC(c2cc(-c3cccc(C(F)(F)F)c3)n[nH]2)CC1,102% (inactive)
13,COC(=O)c1ccc(NC(=O)Nc2ccc(F)c(Cl)c2)cc1,106% (inactive)
14,CCOc1cc(/C=N\NC(=O)Cn2nc([N+](=O)[O-])cc2C)ccc1OCc1cccc2ccccc12,89.7% (inactive)
15,COc1ccccc1NC(=O)CC1C(=O)NCCN1C(=O)Nc1ccc(Cl)c(Cl)c1 (centres undefined),82.4% (inactive)
16,CCCSc1nc2c(cnn2-c2ccc(C)cc2)c(=O)[nH]1,93.1% (inactive)
17,Nc1c(C(=O)Nc2ccc3c(c2)OCCO3)nnn1CCc1ccccc1,82.1% (inactive)
18,O=c1/c(=C/c2ccco2)sc2n1CN(c1cccc(Br)c1)CN=2,106% (inactive)
19,COc1ccc2nc3oc(C(=O)N4CCN(c5ccccc5F)CC4)cc3cc2c1,108% (inactive)
20,COC(=O)c1cc(NC(=O)c2c(Cl)nc3sccn23)cc(C(=O)OC)c1,91.8% (inactive)
21,COc1cccc(-c2cc(C(=O)Nc3cc(C)n(Cc4ccc(Cl)cc4)n3)no2)c1,92% (inactive)
22,CC(C)(C)C1CC=C2C(C#N)=C(N)C(C#N)(C#N)C(c3cccs3)C2C1 (centres undefined),94.4% (inactive)
23,O=C(Cn1cc(C(=O)c2ccccc2F)c2ccccc21)NCc1ccco1,104% (inactive)
24,Cc1cc(C)c2c(c1)SC1=NC(c3ccccc3)(C(F)(F)F)NC(=O)N12 (centres undefined),102% (inactive)

row,Structure (SMILES),viability
1,Cn1nnc(NC(=O)CSc2ccc(Cl)cc2)n1,125% (inactive)
2,Cc1ccc2c(c1)c1cccc3c1n2CCN3CCC(N)=O,89% (inactive)
3,O=C(Nc1ccc2c(c1)OCO2)c1cc(C2CC2)on1,104% (inactive)
4,Cc1ccc2[nH]c3c(NCc4ccco4)ncnc3c2c1,85.1% (inactive)
5,COCCn1c(C)cc(C(=O)CSc2nc3ccccc3o2)c1C,129% (inactive)
6,CCOC(=O)c1ccc(NC(=O)CCc2nc(-c3cccc(C)c3)no2)cc1,107% (inactive)
7,Cc1ccc(-c2nnc(N3CCN(C(=O)CSc4ncn[nH]4)CC3)c3ccccc23)cc1,102% (inactive)
8,N=c1nc(N)nc2n1NC(c1ccc(F)cc1)=CS2,104% (inactive)
9,CCN(CC)c1cc(C)c2cc(NC(=O)c3ccc(Br)o3)ccc2n1,93% (inactive)
10,CCc1ccc2[nH]c(=O)c(CN(Cc3ccccc3)C(=O)Nc3ccccc3OC)cc2c1,88.9% (inactive)
11,Cc1cc(C)c2oc(-c3cccc(NC(=O)c4ccc(F)cc4)c3)nc2c1,104% (inactive)
12,CC(C)OCCCN1C(=O)c2[nH]nc(-c3ccccc3O)c2C1c1cccc(Cl)c1 (centres undefined),98.3% (inactive)
13,Cc1ccc(C)c(N2CCN(CCCNC(=O)Cn3cc4c(n3)CCCCC4)CC2)c1,83.3% (inactive)
14,CC(/C=N/n1cnnc1)=C\c1ccccc1,109% (inactive)
15,Cc1occc1-c1nnc(SCC(=O)NCc2cccs2)n1-c1ccc(F)cc1,99.1% (inactive)
16,O=S(=O)(Nc1cccnc1)c1ccc(C2CCCCC2)cc1,100% (inactive)
17,Cc1nn(-c2ccc(F)cc2)c(C)c1NS(=O)(=O)c1ccc(Cl)cc1,90.7% (inactive)
18,COc1cccc2c(C)nc(Nc3nc(CSc4nnc(C)s4)cc(=O)[nH]3)nc12,117% (inactive)
19,Cc1ccc(/C=C/C(=O)c2ccccc2)cc1,85.6% (inactive)
20,Cc1ccsc1/C=C/C1=Cc2c(sc(NC(=O)CSc3n[nH]c(N)n3)c2C#N)C(C)(C)C1,112% (inactive)
21,Cc1ccc2c(c1)[nH]c1c(N3CCN(Cc4ccccc4)CC3)ncnc12,88.3% (inactive)
22,COc1cc2c(N3CCOCC3)cc(O)c(CC(=O)Nc3ccccc3)c2cc1OC,95.9% (inactive)
23,Cc1cccc(C)c1OCC(=O)N=Nc1c(O)[nH]c2ccc(Br)cc12,104% (inactive)
24,CCOC(=O)CNC(=O)C(=O)c1c(O)[nH]c2ccccc12,96.6% (inactive)

row,Structure (SMILES),viability
1,Cc1cc(Cl)ccc1OCCCC(N)=O,95% (inactive)
2,Cc1nn(CC(=O)Nc2ccc3c(c2)oc2ccccc23)c(=O)c2ccccc12,105% (inactive)
3,CCOC(=O)c1c(OCC)[nH]c2c1cc(O)c1ccccc12,117% (inactive)
4,CCOC(=O)c1c(NC(=O)C2COc3ccccc3O2)sc(C(C)=O)c1C (centres undefined),104% (inactive)
5,Cc1ccc2[nH]c3c(N4CCN(Cc5ccccc5)CC4)ncnc3c2c1,88.2% (inactive)
6,CC(Nc1nc(N2CCN(S(C)(=O)=O)CC2)nc2ccccc12)c1ccccc1 (centres undefined),92.9% (inactive)
7,O=C(Nc1ccc(Cl)c(Cl)c1)C1=Cc2ccccc2OC1,99.6% (inactive)
8,COc1cc(N=c2ssnc2Cl)c(OC)cc1Cl,88.6% (inactive)
9,COC(=O)C1=C(C)N=c2s/c(=C3\C(=O)Nc4ccccc43)c(=O)n2C1c1ccccc1 (centres undefined),80.9% (inactive)
10,Clc1ccc(Cn2cc(/C=N/n3cnnc3)c3ccccc32)c(Cl)c1,99% (inactive)
11,Brc1cccc(-c2nnc3sc(CNC4CCCC4)cn23)c1,96.9% (inactive)
12,CCOC(=O)c1cnc(-n2nc(C)cc2C)nc1NCc1ccc2c(c1)OCO2,96.5% (inactive)
13,O=C(CSc1nnc(-c2cccs2)n1-c1ccccc1)Nc1ccccc1,90.4% (inactive)
14,O=C(NCc1ccc2c(c1)OCO2)C1CCC(CNS(=O)(=O)c2cccc3nsnc23)CC1 (centres undefined),106% (inactive)
15,CCCCOc1ccc(C(=O)OC2CC(C)N(C)CC2C)cc1 (centres undefined),96.4% (inactive)
16,CCOC(=O)c1sc(NC(=O)CSc2nnnn2-c2ccc(C)c(C)c2)nc1C,83.3% (inactive)
17,O=C(CC1SCCNC1=O)Nc1cc(Cl)cc(Cl)c1 (centres undefined),100% (inactive)
18,COc1ccccc1NC(=O)C1C2C=CC(O2)C1C(=O)O (centres undefined),100% (inactive)
19,COc1ccc(OC)c(S(=O)(=O)N(C)CC(=O)N2CCN(c3ccc(F)cc3)CC2)c1,106% (inactive)
20,COc1ccc2[nH]c(=O)c(CN(C3CCCCC3)C(c3nnnn3Cc3ccco3)C(C)C)cc2c1 (centres undefined),83.2% (inactive)
21,Cc1cc(NCCCN2CCOCC2)n2ncc(-c3ccc(Cl)cc3)c2n1,84.9% (inactive)
22,CCOc1ccc(-c2nn3c(-c4ccccc4)nnc3s2)cc1,113% (inactive)
